Reference: publication PMC7261135 (Journal of medicinal chemistry, 2020)
Like-named read-outs stand apart in the source and are kept apart here. One block for each compound: values may come before it.

How the values were obtained:
[1] = in vitro plasma stability; format: in vitro ADME; details: rat plasma (rat serum)
How it was run: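 Test compound incubated in rat serum, with diltiazem run alongside as assay QC control.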

[2] = solution stability at pH 5.0, 7.4, 9.4; format: physicochemical
[3] = biological target: T1, mGluR4 (Homo sapiens, UniProt Q14833); assay: competitive binding assay with [^3H]4 in mGluR4 transfected CHO cells
T1 sequence (Q14833 33-912): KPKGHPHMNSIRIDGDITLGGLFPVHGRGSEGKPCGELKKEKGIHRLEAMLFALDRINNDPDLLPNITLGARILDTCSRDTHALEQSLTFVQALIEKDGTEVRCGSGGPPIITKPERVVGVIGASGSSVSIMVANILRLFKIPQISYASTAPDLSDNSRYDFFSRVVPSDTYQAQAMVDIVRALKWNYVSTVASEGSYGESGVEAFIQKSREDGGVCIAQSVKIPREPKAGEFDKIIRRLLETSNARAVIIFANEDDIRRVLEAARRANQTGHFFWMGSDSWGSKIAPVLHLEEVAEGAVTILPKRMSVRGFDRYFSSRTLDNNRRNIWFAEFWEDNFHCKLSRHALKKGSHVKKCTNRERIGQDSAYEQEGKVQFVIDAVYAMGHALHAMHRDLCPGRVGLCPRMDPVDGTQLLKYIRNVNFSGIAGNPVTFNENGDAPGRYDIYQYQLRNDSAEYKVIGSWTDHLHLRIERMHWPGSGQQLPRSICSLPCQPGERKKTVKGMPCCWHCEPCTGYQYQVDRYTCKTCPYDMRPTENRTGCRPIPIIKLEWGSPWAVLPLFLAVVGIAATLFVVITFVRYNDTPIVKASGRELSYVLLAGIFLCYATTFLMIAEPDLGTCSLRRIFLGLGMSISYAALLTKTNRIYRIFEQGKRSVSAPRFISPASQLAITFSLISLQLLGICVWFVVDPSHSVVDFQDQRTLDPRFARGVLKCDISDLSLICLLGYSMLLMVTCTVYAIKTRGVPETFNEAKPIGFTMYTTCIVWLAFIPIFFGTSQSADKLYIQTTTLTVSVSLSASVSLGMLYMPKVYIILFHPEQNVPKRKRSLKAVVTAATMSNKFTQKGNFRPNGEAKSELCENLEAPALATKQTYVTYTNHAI

[4] = liver microsomal stability; format: in vitro ADME, rat
[5] = biological target: T2, mGluR4 (Rattus norvegicus, UniProt P31423); assay: PET blocking studies of [^18F]15 binding; format: in vivo, Sprague Dawley rats; details: rats
T2 sequence (P31423 33-912): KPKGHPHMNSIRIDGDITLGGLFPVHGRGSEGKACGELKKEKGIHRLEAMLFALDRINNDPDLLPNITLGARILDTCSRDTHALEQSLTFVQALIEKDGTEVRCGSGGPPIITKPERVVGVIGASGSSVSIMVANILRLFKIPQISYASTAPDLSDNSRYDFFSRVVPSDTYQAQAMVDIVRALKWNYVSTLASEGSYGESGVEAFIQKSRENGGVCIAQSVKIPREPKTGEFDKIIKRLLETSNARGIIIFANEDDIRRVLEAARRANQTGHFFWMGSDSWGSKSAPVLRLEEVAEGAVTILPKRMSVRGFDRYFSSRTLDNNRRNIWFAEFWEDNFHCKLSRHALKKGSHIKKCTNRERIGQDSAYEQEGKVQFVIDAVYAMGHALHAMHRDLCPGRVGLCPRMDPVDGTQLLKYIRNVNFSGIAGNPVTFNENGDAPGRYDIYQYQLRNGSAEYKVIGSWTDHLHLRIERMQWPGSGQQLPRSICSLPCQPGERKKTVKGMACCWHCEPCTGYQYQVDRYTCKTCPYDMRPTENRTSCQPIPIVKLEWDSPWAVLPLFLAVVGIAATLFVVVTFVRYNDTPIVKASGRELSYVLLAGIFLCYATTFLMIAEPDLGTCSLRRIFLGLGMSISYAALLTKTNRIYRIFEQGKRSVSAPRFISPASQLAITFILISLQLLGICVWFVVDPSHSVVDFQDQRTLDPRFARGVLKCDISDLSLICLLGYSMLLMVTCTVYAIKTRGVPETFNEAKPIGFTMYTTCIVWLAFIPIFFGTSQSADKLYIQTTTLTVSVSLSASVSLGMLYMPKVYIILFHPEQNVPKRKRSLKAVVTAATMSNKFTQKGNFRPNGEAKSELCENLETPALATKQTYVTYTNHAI
How it was run: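 Male Sprague Dawley rats under isoflurane/nitrous oxide (1.0–1.5% isoflurane) with a tail-vein catheter. Blocker 1, 2 or 3 mg/kg in saline with 10% DMSO, 5% Tween-20, 85% PBS, given 1 min before iv tracer (18–34 MBq). Dynamic PET 60 min, CT for attenuation correction, MLEM reconstruction. Regional time-activity curves; blocking as percent change from baseline scans.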

[6] = biological target: T1, mGluR4; assay: mGluR4 Gi fold shift assay; format: cell-based
How it was run: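 Split-luciferase GloSensor cAMP biosensor read-out of Gi-coupled mGluR4 signalling. L-SOP concentration-response curves were run with test compound at 3.0 μM and the leftward shift measured; efficacy given relative to glutamate maximum. Data from NIMH PDSP, averaged over at least three independent determinations run in triplicate.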

[7] = Log D7.4, scaled-down shake flask method using [^18F]15; format: physicochemical; details: octanol/phosphate buffer, pH 7.4
How it was run: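 Radiolabelled test compound (74 kBq) was partitioned between octanol and pH 7.4 phosphate buffer, vortexed 2 min and centrifuged 2 min, and both phases were sampled. An octanol aliquot went into fresh octanol/buffer and the cycle was repeated to give six sets. Gamma counting; Log D = log(octanol counts × 10 / buffer counts).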

[8] = ex vivo biodistribution of [^18F]15; format: in vivo; details: male Sprague Dawley rats
[9] = biological target: T2, mGluR4; assay: PET imaging of [^18F]15, baseline; format: in vivo, Sprague Dawley rats; details: rats
[10] = rat liver microsomes with NADPH

The plasma stability: The intact ± SEM at 120 (min%) [1]: 49.0 ± 10.6%
The solution stability: The intact ± SEM at 120 min ([2]; pH = 5.0): 94.7 ± 1.4%
The solution stability: The intact ± SEM at 120 min ([2]; pH = 7.4): 99.0 ± 5.7%
The solution stability: The intact ± SEM at 120 min ([2]; pH = 9.4): 69.8 ± 2.6%
Compound: COc1ccc([C@@H]2Sc3ccccc3N(CCN(C)C)C(=O)[C@@H]2OC(C)=O)cc1 [Diltiazem]

accumulation in brain ([8]; at 10 min after iv injection): 0.41±0.18 % ID/g
accumulation in heart ([8]; at 20 min after iv injection): 0.50±0.08 % ID/g
accumulation in liver ([8]; at 20 min after iv injection): 1.33±0.12 % ID/g
accumulation in lungs ([8]; at 20 min after iv injection): 0.58±0.17 % ID/g
accumulation in kidneys ([8]; at 30 min after iv injection): 0.93±0.57 % ID/g
time of highest accumulation in the thalamus ([9]; after administration of the ligand): about 2 min
maximum average uptake in the thalamus ([9]; time interval 1–10 min after administration): 1.77±0.26 % ID/cc
Compound: [2H]C([2H])([18F])Sc1cc(NC(=O)c2ccccn2)ccc1Cl [[^18F]15, [^18F]-N-(4-chloro-3-((fluoromethyl-d2)thio)phenyl)-picolinamide]

The remaining lines, values behind:

Compound: COc1cc(NC(=O)c2ccccn2)ccc1Cl [Compound 4]
The plasma stability: The intact ± SEM at 120 (min%) [1]: 98.2 ± 6.3%
The solution stability: The intact ± SEM at 120 min ([2]; pH = 5.0): 92.7 ± 3.1%
The solution stability: The intact ± SEM at 120 min ([2]; pH = 7.4): 97.3 ± 1.1%
The solution stability: The intact ± SEM at 120 min ([2]; pH = 9.4): 89.1 ± 2.1%

Compound: CSc1cc(NC(=O)c2ccccn2)ccc1Cl [Compound 13]
IC50 ([3]; read-out: IC50±SE, mGluR4 transfected CHO cells, 2 nM [^3H]4, test compound 0.01 nM to 10 μM): 3.5 ± 0.7 nM
The plasma stability: The intact ± SEM at 120 (min%) [1]: 91.5 ± 2.5%
The microsome stability Clint [4, 10]: 54.8 μL/min /mg protein
The microsome stability t1/2 [4, 10]: 25.3 min
The solution stability: The intact ± SEM at 120 min ([2]; pH = 5.0): 85.9 ± 0.8%
The solution stability: The intact ± SEM at 120 min ([2]; pH = 7.4): 87.9 ± 3.4%
The solution stability: The intact ± SEM at 120 min ([2]; pH = 9.4): 89.3 ± 1.3%
blocking of [^18F]15 binding in striatum ([5]; blocking agent 1 mg/kg): 18%
blocking of [^18F]15 binding in striatum ([5]; blocking agent 2 mg/kg): 20%
blocking of [^18F]15 binding in striatum ([5]; blocking agent 3 mg/kg): 28%
blocking of [^18F]15 binding in the whole brain ([5]; blocking agent 1, 2 or 3 mg/kg, 1 min before tracer): 22–25%

Compound: [2H]C([2H])(F)Sc1cc(NC(=O)c2ccccn2)ccc1Cl [Compound 15, N-(4-Chloro-3-((fluoromethyl-d2)thio)phenyl)picolinamide]
IC50 [3]: 3.5 ± 0.5 nM
leftward shift of agonist (L-SOP) response curve ([6]; at 3.0 μM): 7.5 fold
Emax at 3 µM ([6]; read-out: Glu Max efficacy): 98.3%
logD [7]: 3.82
The plasma stability: The intact ± SEM at 120 (min%) [1]: 84.5 ± 10.2%
microsomal CLint ([4]; rat, liver microsomes): 24.2 µL/min/mg
The solution stability: The intact ± SEM at 120 min ([2]; pH = 5.0): 87.1 ± 0.9%
The solution stability: The intact ± SEM at 120 min ([2]; pH = 7.4): 88.3 ± 1.9%
The solution stability: The intact ± SEM at 120 min ([2]; pH = 9.4): 84.3 ± 1.8%
